From PubChem
Compounds with a hit are over-represented: about 2.2% of the library has one in this group of screens.
GSTO1 counter: counter-screen for RBBP9 inhibitors: inhibitors of human GSTO1 | hit rate 1.1% among 300,000 | P78417 | recombinant GSTO1, activity-based probe fluorescence polarization | inhibition, % at 5.96 µM;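 active = inhibition above the campaign mean inhibition plus 3 SD, cut at about 35% in these data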
Target sequence (P78417 whole entry, looked up): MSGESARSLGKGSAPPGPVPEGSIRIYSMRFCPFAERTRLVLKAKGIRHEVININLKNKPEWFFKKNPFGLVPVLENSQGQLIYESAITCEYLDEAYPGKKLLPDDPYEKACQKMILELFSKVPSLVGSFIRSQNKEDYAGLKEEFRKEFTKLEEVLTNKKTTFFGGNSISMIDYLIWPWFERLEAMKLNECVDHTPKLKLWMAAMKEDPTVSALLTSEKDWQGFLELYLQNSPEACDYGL
Rin1-Abl PPI inh: inhibitors of human Rin1-Abl protein interaction. P00519+Q13671. TR-FRET Rin1/Abl binding, biochemical. inhibition, % at 7.35 µM. hit rate 0.4% among 360,000. AID 588664; in the data active = inhibition above about 5%, passing the limit was not always enough
UBC13 polyUb: inhibitors of human UBC13 polyubiquitin chain formation; inhibition, % at 20 µM; TR-FRET; hit rate 0.47% among 330,000; AID 485273; in the data active = inhibition above about 45%, passing the limit was not always enough; inconclusive = no clear call, values can overlap the other calls
Target sequence (P61088 whole entry, looked up): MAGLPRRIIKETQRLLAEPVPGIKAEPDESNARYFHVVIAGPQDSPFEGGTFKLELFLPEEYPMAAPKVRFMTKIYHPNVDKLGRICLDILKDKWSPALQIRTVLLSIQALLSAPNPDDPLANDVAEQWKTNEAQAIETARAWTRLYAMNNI
PAD4 inh: PAD4 (human) enzyme inhibition; recombinant PAD4, RCA probe fluorescence polarization; inhibition, % at 6.36 µM; hit rate 0.41% among 330,000; Q9UM07; AID 485272;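 active = percent inhibition above a cutoff equal to the mean of all tested compounds plus 3 SD, cut at about 15% in these data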
Apaf1 inhib: inhibitors of human Apaf-1 apoptosome; O14727; hit rate 0.71% among 330,000; inhibition, % at 20 µM; reconstituted apoptosome caspase-3 activity, DEVD-Rh110 fluorescence; active = inhibition of at least 40% at 20 µM
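Medium: Hepes buffer, pH 7.5 / System: biochemical Apaf-1 apoptosome reconstitution / Measured by: Rh110 fluorescence, excitation 480 nm, emission 540 nm / Times: compound with Apaf-1, dATP, procaspase-3 30 min, then 50 min reaction, room temperature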
UBC9 SUMO inh: inhibitors of human SUMOylation (UBC9). P63279. HTRF SUMOylation assay, SAE1/SAE2 + UBC9, in vitro. inhibition, % at 35 µM. hit rate 0.36% among 290,000. AID 2006; in the data active = inhibition above about 50%, passing the limit was not always enough; inconclusive = no clear call, values can overlap the other calls
Target sequence (P63279 whole entry, looked up): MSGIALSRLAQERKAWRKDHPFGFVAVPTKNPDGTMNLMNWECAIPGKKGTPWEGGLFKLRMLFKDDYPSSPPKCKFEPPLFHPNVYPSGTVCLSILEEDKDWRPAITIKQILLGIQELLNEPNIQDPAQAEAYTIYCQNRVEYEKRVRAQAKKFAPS
GSTO1 inh conf: GSTO1 (human) inhibition, confirmation; shares compounds with GSTO1 counter; recombinant GSTO1, probe fluorescence polarization; inhibition, % at 5.96 µM; hit rate 54% among 2,400;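 active = inhibition above the primary screen's cutoff, its mean inhibition plus 3 SD, cut at about 35% in these data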;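 note: loss of polarization as inhibitors block binding of rhodamine sulfonate ester activity probe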
GSTO1 ABPP inh: inhibitors of recombinant human GSTO1. shares compounds with GSTO1 counter. gel ABPP SE-Rh probe fluorescence. inhibition, % at 1 µM. hit rate 30% among 130;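 active = inhibition of the enzyme GSTO1 above about 75%, limit read from the data; inactive = inhibition below that limit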
Numbers stand for hits; - = inactive; ? = inconclusive; . = no result shown.

SMILES | GSTO1 counter | Rin1-Abl PPI inh | UBC13 polyUb | PAD4 inh | Apaf1 inhib | UBC9 SUMO inh | GSTO1 inh conf | others
CCC(C(=O)OCC(=O)N(C)c1c(N)n(Cc2ccccc2)c(=O)[nH]c1=O)c1ccccc1 (centres undefined) | - | - | - | - | - | . | .
CCOc1ccc(CNc2ccc(N3CCCC3)cc2)cc1 | 66 | - | - | - | - | - | 55
C/C(=N/Nc1ccc([N+](=O)[O-])cc1)c1c[nH]c2ccccc12 | . | - | - | . | - | - | .
ClCc1csc(-c2ccc(Cl)cc2)n1 | 91 | - | - | - | - | - | 101 | GSTO1 ABPP inh=-
COc1ccc2nc3n(c(=O)c2c1)-c1ncccc1C(=O)NC3C (centres undefined) | . | - | . | . | . | . | .
C/C1=C\CCC2C(/C=C(\C)CC1)OC(=O)C2CN1CCCCC1 (centres undefined) | - | - | - | - | - | - | .
N#CCSc1nnc(COc2cccc3ccccc23)n1-c1ccccc1 | - | - | - | - | - | - | .
CCCOC(=O)CSC1=C(C#N)C(c2ccccc2OCC)C(C#N)C(=O)N1 (centres undefined) | 71 | - | - | - | - | - | -
O=C1C2C3C=CC(C2C(=O)N1c1ccc(O)cc1)C1C2C(=O)N(c4ccc(O)cc4)C(=O)C2C31 (centres undefined) | 42 | - | - | - | - | - | -
COc1cccc2c1C(=O)c1c(O)c3c(c(O)c1C2=O)C[C@](O)(C(C)=O)C[C@H]3O[C@@H]1C[C@@H](N)[C@@H](O)[C@@H](C)O1 | 48 | - | - | 73 | - | . | 40
COC(=O)c1c([N+](=O)[O-])c(OC)c(OC)c(OC)c1[N+](=O)[O-] | 39 | - | - | - | - | - | 54
COc1ccc(CC(=O)Nc2cc(S(C)(=O)=O)ccc2Cl)cc1S(=O)(=O)N1CCOCC1 | . | - | . | . | . | . | .
CCCc1nc2ccc(C)cn2c1Cc1ccccc1C(F)(F)F | . | - | . | . | . | . | .
O=C(O)C1Nc2c(O)cccc2C2C=CCC12 (centres undefined) | 61 | 20 | ? | - | - | 97 | 52
CC(=O)c1ccc(OCCn2c(SCC(=O)O)nc3ccccc32)cc1 | . | - | - | . | - | - | .
CCOC(=O)c1sc(N2N=C(C)/C(=C\c3ccc(OCC(=O)OC)cc3)C2=O)nc1C | 39 | - | - | - | - | - | -
CCOc1cccc(C=Nc2cc(C)cc(C)c2O)c1O | 45 | - | - | - | - | - | -
Oc1cccc(/C=N/NC(=S)Nc2cccnc2)c1O | 79 | - | . | - | . | - | -
O=C(O)c1ccc2c(c1)C(=O)/C(=C\c1ccco1)C2=O | 40 | - | - | - | - | - | 50
COc1ccc(Sc2ccc(/C=C3\C(=O)NN(c4ccccc4)C3=O)o2)cc1 | 42 | - | - | - | - | - | 58
CCOc1ccc2c(c1)C(C)=CC(C)(C)N2C(=O)Nc1ccccc1F | 42 | - | - | - | - | - | -
O=C1C(Cl)=C(Nc2ccc(O)cc2)C(=O)c2ccccc21 | 90 | - | - | - | - | - | 92
CCNC(=O)C1(C)CCCN(C(=O)c2sccc2C)C1 (centres undefined) | . | - | . | . | . | . | .
CCOC(=O)[C@H]1[C@H]2COc3cc(OC)ccc3[C@@H]2N2C(=O)c3cc(OC)ccc3NC(=O)[C@@]12C | - | - | - | - | - | . | .
CN(Cc1c(C(=O)N(C)Cc2ccccc2)nc2ccccn12)CC1Cc2ccccc2O1 (centres undefined) | - | - | - | - | - | - | .
SMILES | GSTO1 counter | Rin1-Abl PPI inh | UBC13 polyUb | PAD4 inh | Apaf1 inhib | UBC9 SUMO inh | GSTO1 inh conf | others
CC1=CC(=Nc2c(C)n(C)n(-c3ccccc3)c2=O)C=CC1=O | 74 | . | - | - | 43 | - | 41
C#CCOCCOCCOCCNc1nc(N2CCN(C(=O)CCCCCCCCCCNC(=O)[C@@H](CCSC)n3cc(CCO)nn3)CC2)nc(N2CCN(C(=O)CCCCCCCCCCNC(=O)[C@@H]([C@H](C)O)n3cc(C)nn3)CC2)n1 | - | - | - | - | - | . | .
COc1ccc(C(=O)c2c(C(F)(F)F)oc3c2C(=O)c2ccccc2C3=O)cc1OC | 77 | - | - | 34 | 85 | - | 65
Clc1ccc(C2[C@H]3CN(Cc4ccc(-c5ccccc5)cc4)[C@H](c4ccccc4)C34CC2(c2cccnc2)C4)cn1 (some centres undefined) | . | . | - | . | - | - | .
C/C(=N\Nc1nc2ccccc2c(=O)n1O)c1ccco1 | 67 | - | - | - | - | - | -
CCc1nc2cc(NC(=O)C3(C)CCCN(C(C)C)C3)ccc2o1 (centres undefined) | . | - | . | . | . | . | .
Cc1cccc(C)c1NC(=O)CN1CCC(Cc2ccccc2)CC1 | . | - | . | . | . | . | .
CC1C(=O)CC2C3(C)CCC2(C(C)C(=O)O)C(=O)C13 (centres undefined) | . | - | . | . | . | . | .
COc1cccc(/C=N/Nc2ccc([N+](=O)[O-])cc2)c1O | - | - | - | - | - | - | .
COC(=O)C1CCCCN1C(=O)c1cc(COc2cccc3cccnc23)on1 (centres undefined) | - | - | - | - | - | - | .
CC(C)(c1ccccc1)c1ccc(OCC2CO2)cc1 (centres undefined) | 94 | - | - | - | - | - | 91 | GSTO1 ABPP inh=-
O=S(=O)(c1ccc(OCC2CO2)cc1)c1ccc(OCC2CO2)cc1 (centres undefined) | 92 | - | - | - | - | - | 90 | GSTO1 ABPP inh=-
O=C1C(Cl)=C(NS(=O)(=O)c2ccc([N+](=O)[O-])cc2)C(=O)c2ccccc21 | 100 | - | - | - | - | - | 88
CC1=NN(c2ccc(C)c(C)c2)C(=O)C1C(c1cccc(O)c1)C1C(=O)N(c2ccc(C)c(C)c2)N=C1C (centres undefined) | 51 | - | - | 77 | 87 | - | -
CCNC(=O)N1c2ccc(OCC)cc2C(C)=CC1(C)C | - | - | - | - | - | - | .
COc1cccc(CNC(=O)COC(=O)/C=C/c2ccc(SC)cc2)c1 | . | - | - | - | - | . | .
COc1ccc(/C=C2\CCCc3c2nc2ccccc2c3C(=O)O)cc1OC | - | . | - | - | - | - | .
CCOc1ccc(NC(=O)C2C(C(=O)O)C3(Cl)C(Cl)=C(Cl)C2(Cl)C3(Cl)Cl)cc1 (centres undefined) | 44 | - | - | - | - | - | -
O=C1CC(N(O)c2ccccc2)C(=O)N1c1ccc(Cl)c(Cl)c1 (centres undefined) | 63 | - | - | 17 | - | - | -
COc1ccc(-n2c(C)cc(/C=C3\C(=O)NN(c4ccccc4)C3=O)c2C)cc1 | - | - | - | - | - | - | .
COc1ccc(CCC(=O)N2CCN(S(=O)(=O)c3ccc(OC)c([N+](=O)[O-])c3)CC2)cc1 | . | - | . | . | . | . | .
Cc1ccccc1-c1cccc([C@@H]2C[C@H]3[C@H](CON3C)CN2C(=O)C(C)(C)C)c1 | . | - | . | . | . | . | .
Cc1cccc([C@@H]2[C@@H]3C(=O)N(Cc4ccccc4)C(=O)[C@@H]3[C@]3(Cc4ccc(Cl)cc4)C(=O)N(c4cccc(Br)c4)C(=O)N23)c1 | 70 | - | - | - | - | - | -
COc1ccc(CN(CCC(c2ccccc2)c2ccc(OC(C)C)cc2)C(=O)CCl)cc1OC (centres undefined) | 78 | - | - | - | - | - | 90 | GSTO1 ABPP inh=90
CC1=NN(c2cccc(C(=O)O)c2)C(=O)/C1=C\C=C\c1ccco1 | 55 | - | - | - | - | ? | -
